SKKanGAS inh: S. pyogenes SKKanGAS growth inhibitors in kanamycin, primary screen, streptokinase expression inhibitor project, SKKanGAS strain, BacTiter-Glo luminescence; 6 h; inhibition, % at 7.5 µM; hit rate 1.3% among 300,000; AID 1662, 2009;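 active = mean replicate score, as percent of positive control median, at least 50; inconclusive = mean below 50 but one replicate at or above 50; inactive = mean and every replicate below 50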;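 note: strain carries kanamycin resistance gene driven by streptokinase promoter and grows in 40 µg/ml kanamycin; loss of luminescence reflects streptokinase promoter inhibition or plain growth inhibition; 0% = median of DMSO wells and 100% = positive control at its reference dose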
CSC inhib: cancer stem cell viability inhibitors, primary screen, luminescence; hit rate 1.1% among 300,000; inhibition, % at 7.5 µM; cancer stem cell-like cells viability; in the data active = inhibition above about 75%; inconclusive = no clear call, values can overlap the other calls; tested in HMLE shEcad cells
HIF act: HIF pathway transcriptional activators, primary screen, cell-based, U2OS HRE-luciferase, luminescence. U2OS HRE-luciferase reporter; normalized: DMSO 0%, desferrioxamine 100%. activation, % at 7.5 µM (by protocol). hit rate 0.32% among 300,000;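 active = mean activation of at least 10% of the iron chelator positive control signal, with at least half of replicates also reaching 10%; inconclusive = mean and replicate majority disagree about reaching 10%; inactive = mean and most replicates under 10%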
PfHsp90 set2: growth inhibition of PfHsp90-expressing yeast, primary screen, antimalarial PfHsp90 inhibitor project, S. cerevisiae, BacTiter-Glo luminescence, single point, set 2. BacTiter-Glo ATP, 48 h; yeast lacking PDR1 and PDR3 efflux regulators. AID 504621, 2011. hit rate 0.32% among 310,000. inhibition, % at 9.4 µM;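 active = every replicate shows inhibition above about 80%, whatever the replicate mean, limit read from the data; inconclusive = mean inhibition reaches the set limit but some replicate falls short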;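 note: 0% = DMSO neutral controls and 100% = 20 µM radicicol positive controls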
T cruzi repl: inhibitors of intracellular T. cruzi growth, primary screen, luminescence, NIH3T3 host cells | T. cruzi beta-gal in NIH3T3, 90 h | inhibition, % (test concentration not listed) | hit rate 1.4% among 300,000;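 active = mean inhibition across valid replicates above about 55%, limit read from the data; inconclusive = mean below that limit but half or more replicates reach it; inactive = mean below it, under half of replicates reach it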;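 note: signal also drops with host cell toxicity which is not excluded here; 0% = plate median of DMSO wells and 100% = zero luminescence signal; higher percent means less beta-gal luminescence so fewer parasites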
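compound dosing = single 50 nL compound addition per well in DMSO | material = NIH/3T3 host cells with β-galactosidase reporter T. cruzi | input = 5,000 host fibroblasts per well | timing = ≥90 h infection period, 3 h prior cell attachment | read-out basis = percent inhibition of parasite-derived β-gal signal | detection = GalScreen β-gal luminescence, detergent lysis, 60 min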
Beta apoptosis: inhibitors of cytokine-induced beta cell apoptosis, primary screen, luminescence. INS-1E cytokine-induced death, ATP luminescence, 48 h; percent of positive-control rescue, neutral wells zero. protection from apoptosis, % (no concentration beside the values). hit rate 0.8% among 300,000. AID 435005, 2010;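 active = Every replicate reaches about 75%, or at least half do and their mean reaches it too, limit read from the data; inconclusive = At least half of replicates reach the limit but their mean does not; inactive = Under half of replicates reach the limit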;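 note: 0% = cytokine-treated negative control wells and 100% = positive control rescue; higher means more ATP so stronger rescue from cytokine killing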
Starred values were filed as active, the others as inactive; ! = a repeat was not active. Compounds with a hit are over-represented: about 3.6% of the library has one in this group of screens.

`COc1cc(C)c(C(=O)CC(=O)c2c(C)cc(OC)cc2C)c(C)c1` gave SKKanGAS inh 96.3*, CSC inhib 132.1*, HIF act 4.4, T cruzi repl 66.2* and Beta apoptosis 75.0*.
For NC(=O)c1nsc(C(=O)N(c2ccc(F)cc2)C(C(=O)NC2CCCC2)c2ccncc2)c1N (stereo not drawn) the results were SKKanGAS inh -13.1, CSC inhib 18.7, HIF act 0.0, PfHsp90 set2 -23.6, T cruzi repl -2.0 and Beta apoptosis 2.0.
`Cc1cc(Cl)ccc1N=c1ssnc1Cl` gave SKKanGAS inh 2.6, CSC inhib -12.5, HIF act -0.9, PfHsp90 set2 inconclusive, T cruzi repl -14.5 and Beta apoptosis 24.6.
For CN1/C(=C\P(=O)(N(C)C)N(C)C)C(C)(C)c2ccccc21 the results were SKKanGAS inh -2.1, CSC inhib 0.5, HIF act -0.4, PfHsp90 set2 38.9, T cruzi repl 62.2* and Beta apoptosis 87.0*.
For O=C(N/N=C/c1ccc([N+](=O)[O-])s1)c1ccncc1 the results were SKKanGAS inh -3.2, CSC inhib 9.1, HIF act -0.6, PfHsp90 set2 1.7, T cruzi repl 55.6* and Beta apoptosis -51.8.
`Cn1ncc(SCc2ccccc2)c(Cl)c1=O` gave SKKanGAS inh -2.2, CSC inhib -7.3, HIF act 0.6, PfHsp90 set2 -27.1, T cruzi repl -46.7 and Beta apoptosis 5.6.
c1ccc(CNc2nc(N3CCN(Cc4ccccc4)CC3)nc3ccccc23)cc1 was read as SKKanGAS inh 7.8, CSC inhib 97.9*, HIF act -0.1, T cruzi repl 24.0 and Beta apoptosis 22.6.
Screening CC(C)(C)OC(=O)NCCCCCNC(=O)c1ncn(Cc2ccccc2)c1C(=O)NCCCCCNC(=O)OC(C)(C)C returned CSC inhib 41.5, PfHsp90 set2 -2.6 and Beta apoptosis 2.3.
CCOC(=O)/C(=N\Nc1cccc(C(F)(F)F)c1)N1CCOCC1 was read as SKKanGAS inh -7.1, CSC inhib 82.9*, HIF act 707.6*, PfHsp90 set2 -19.1, T cruzi repl -12.5 and Beta apoptosis -4.0.
Screening CCn1c(C)cc(/C=C2/NC(=O)N(Cc3ccccc3F)C2=O)c1C returned SKKanGAS inh 6.7, CSC inhib -2.3, HIF act 0.0, PfHsp90 set2 -30.5, T cruzi repl 9.2 and Beta apoptosis 0.2.
`CCOC(=O)c1c(NC(=O)CSc2nc3ccc(C)cc3[nH]2)sc2c1CC(C)(C)NC2(C)C` gave SKKanGAS inh -10.3, CSC inhib 77.8*, HIF act -0.1, PfHsp90 set2 6.9, T cruzi repl 60.5* and Beta apoptosis -4.7.
`Cc1cccc(C(=O)NCC(=O)N2CCOCC2)c1` gave SKKanGAS inh 50.8*, CSC inhib -10.7, HIF act 0.1, PfHsp90 set2 21.4 and T cruzi repl -3.5.
Cc1ccc(N(C(=O)Cc2cccs2)C(C(=O)NC2CCCC2)c2ccncc2)cc1 (stereo not drawn) was read as SKKanGAS inh -8.8, CSC inhib 5.4, HIF act 0.6, PfHsp90 set2 5.7, T cruzi repl 11.7 and Beta apoptosis 0.8.
For O=C(Nc1ccc(-c2nc3ncccc3o2)cc1)c1ccc([N+](=O)[O-])o1 the results were SKKanGAS inh 14.5, CSC inhib 46.8, HIF act 0.3, PfHsp90 set2 -7.7, T cruzi repl 18.8 and Beta apoptosis 36.1.
For Cc1cccc(/C=N/NC(=O)c2cc(Br)ccc2OCc2ccccc2)n1 the results were SKKanGAS inh 18.6, CSC inhib 2.3, HIF act 2.3, PfHsp90 set2 -70.8 and T cruzi repl 17.8.
`Cn1cccc1/C=C1\SC(=S)N(Nc2ccccc2)C1=O` gave SKKanGAS inh 0.9, CSC inhib 91.9*, HIF act 0.6, PfHsp90 set2 -33.4, T cruzi repl 64.1* and Beta apoptosis 15.2.
`NC(=O)c1ccc[n+](Cc2ccc(-c3ccccc3)cc2)c1` gave SKKanGAS inh 4.2, CSC inhib 14.2, HIF act -1.8, PfHsp90 set2 -11.0, T cruzi repl -8.9 and Beta apoptosis -11.6.
Screening C=CCc1c(C)c(C#N)c2nc3ccccc3n2c1NCCN(C)C returned SKKanGAS inh -1.3, CSC inhib 4.7, HIF act -0.4, PfHsp90 set2 108.8*, T cruzi repl 49.3 and Beta apoptosis 2.3.
For C=C(C)Cc1c(C)c(C#N)c2nc3ccccc3n2c1NCCCN(C)C the results were SKKanGAS inh 0.4, CSC inhib -23.6, HIF act 1.1, T cruzi repl inconclusive and Beta apoptosis -1.3.
Screening O=C(C#Cc1ccccc1)c1ccco1 returned SKKanGAS inh -3.0, CSC inhib 59.2, HIF act -4.1, PfHsp90 set2 104.1*, T cruzi repl -19.4 and Beta apoptosis 99.8*.
Screening CCOC(=O)CSc1ncnc2c(C(=O)OCC)c3n(c12)CCC3 returned SKKanGAS inh 3.0, CSC inhib -11.7, HIF act 0.2, PfHsp90 set2 4.9, T cruzi repl 1.2 and Beta apoptosis 2.9.
S=C(NCc1ccccn1)NN=Cc1ccccn1 was read as PfHsp90 set2 -7.9.
For Oc1ccc(C=NCCc2ccccc2)cc1 the results were SKKanGAS inh -0.8, CSC inhib -6.2, HIF act 0.7, PfHsp90 set2 6.4, T cruzi repl -3.8 and Beta apoptosis -2.4.
CCSc1nnc(NC(=O)NC(C)(C(F)(F)F)C(F)(F)F)s1 was read as SKKanGAS inh 13.1, CSC inhib -6.7, HIF act 0.1, PfHsp90 set2 -23.0, T cruzi repl 3.0 and Beta apoptosis 2.6.
CN1/C(=C\C(=S)NC(=O)c2ccccc2Cl)C(C)(C)c2ccccc21 was read as SKKanGAS inh 5.3, CSC inhib 57.3, HIF act -0.3, PfHsp90 set2 -0.3, T cruzi repl 42.4 and Beta apoptosis 99.7*.
For CCC(=O)Nc1ccc(C(=O)CN2C(=O)NC3(CCCCCC3)C2=O)cc1 the results were PfHsp90 set2 8.2 and Beta apoptosis -4.3.
NCCc1c(-c2ccccc2)n(-c2ccccc2)c2ccccc12 was read as SKKanGAS inh -1.4, HIF act -2.1, PfHsp90 set2 -6.9 and T cruzi repl 63.6*.
For O=C1Nc2ccc(Br)cc2/C1=C/C1CC=CCC1 (stereo not drawn) the results were SKKanGAS inh -3.1, CSC inhib 33.1, HIF act 0.1, PfHsp90 set2 102.6*, T cruzi repl 13.1 and Beta apoptosis -4.1.
For NC(c1ccccc1)c1cccnc1 (stereo not drawn) the results were SKKanGAS inh -1.9, CSC inhib 5.8, HIF act -0.7, PfHsp90 set2 -14.4, T cruzi repl 2.8 and Beta apoptosis 1.3.

Screens as filed in PubChem.
